From ChEMBL document CHEMBL4014327 (J Med Chem, 2017)
Values after ≈ are worked out from the molar mass of the structure shown. Active and inactive are the calls of the source. The rule behind the calls is not given here.

How the values were obtained:
[1] = Apparent intrinsic clearance in human liver microsomes; format: ADME, microsome; conditions: read-out: CLH(app)
[2] = Apparent permeability in RRCK cells from apical to basolateral side; format: ADME, cell-based, Canis lupus familiaris, MDCKII-LE; conditions: dog, MDCK
How it was run: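 RRCK cell monolayer permeability assay; apparent permeability reported in cm/s.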

[3] = Half life in rat; format: ADME; conditions: in vivo
[4] = Lipophilicity, log D of compound; format: physicochemical; conditions: octanol/water
[5] = Oral bioavailability in rat; format: ADME, organism-based; conditions: in vivo
Rattus norvegicus [6] = assay: Clearance in iv dosed rat; format: ADME, organism-based; conditions: in vivo
CYP2D6 = CYP2D6 (Homo sapiens, UniProt P10635); assay: Inhibition of CYP2D6 in human liver microsomes at 3 uM; format: ADME
[7] = target: Voltage-gated inwardly rectifying potassium channel KCNH2 (Homo sapiens, UniProt Q12809); assay: Inhibition of human ERG
[8] = target: T1, Interleukin-1 receptor-associated kinase 4 (Homo sapiens) (UniProt Q9NWZ3); assay: Inhibition of IRAK4 in human THP1 cell lysate
T1 sequence (whole entry): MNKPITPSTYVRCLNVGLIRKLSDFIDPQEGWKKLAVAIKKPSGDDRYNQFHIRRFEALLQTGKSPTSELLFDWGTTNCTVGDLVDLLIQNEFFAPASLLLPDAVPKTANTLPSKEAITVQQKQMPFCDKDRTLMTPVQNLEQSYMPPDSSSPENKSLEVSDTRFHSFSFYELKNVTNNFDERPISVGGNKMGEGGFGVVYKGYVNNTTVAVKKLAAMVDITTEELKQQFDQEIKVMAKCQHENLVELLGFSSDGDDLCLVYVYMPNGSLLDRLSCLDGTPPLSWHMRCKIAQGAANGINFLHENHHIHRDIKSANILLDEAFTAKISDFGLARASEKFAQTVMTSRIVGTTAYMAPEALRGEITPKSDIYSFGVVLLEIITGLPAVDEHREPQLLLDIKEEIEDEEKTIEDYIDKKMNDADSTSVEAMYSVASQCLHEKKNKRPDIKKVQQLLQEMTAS

[9] = Fraction unbound in rat plasma; format: ADME, cell-free
How it was run: (§1)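 Fraction unbound in plasma measured by equilibrium dialysis.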

CYP2C9 = CYP2C9 (Homo sapiens, UniProt P11712); assay: Inhibition of CYP2C9 in human liver microsomes at 3 uM; format: ADME
Rattus norvegicus [10] = assay: Antiinflammatory activity in Lewis rat CIA model assessed as reduction in paw swelling at 30 mg/kg, po bid treated on day 11 post immunization for 8 days by plethysmographic method; format: functional, organism-based
How it was run: (§2)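 Female Lewis rats (about 7−9 weeks old, n = 10 per group) immunized on day 0 with bovine type II collagen in incomplete Freund's adjuvant and boosted on day 7. Oral dosing twice daily as solution or suspension in vehicle (0.5% methylcellulose, 2% Tween 80 in water), vehicle-only controls. Paw volume measured daily by plethysmograph, body weight recorded daily.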

Rattus norvegicus [11] = assay: In vivo receptor occupancy at IRAK4 in spleen of Lewis rat CIA model at 100 mg/kg, po measured at 1 hr postdose; format: functional
How it was run: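 Lewis female rats (7–9 wk, n = 10/group), immunized with bovine type II collagen/IFA on day 0 and boosted day 7. Oral dosing twice daily in therapeutic mode (started after disease onset), vehicle 0.5% methylcellulose, 2% Tween 80 in water. Spleens sampled 1 h postdose, flash frozen. Kinase occupancy measured by KiNativ profiling with an ATP-competitive probe.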

Rattus norvegicus [12] = assay: Antiinflammatory activity in Lewis rat CIA model assessed as reduction in paw swelling at 100 mg/kg, po bid treated on day 11 post immunization for 8 days by plethysmographic method; format: functional, organism-based; how it was run: as §2
CYP1A2 = CYP1A2 (Homo sapiens, UniProt P05177); assay: Inhibition of CYP1A2 in human liver microsomes at 3 uM; format: ADME
Rattus norvegicus [13] = assay: In vivo receptor occupancy at IRAK4 in spleen of po dosed Lewis rat CIA model measured at 1 hr postdose; format: functional, organism-based
CYP2C8 = CYP2C8 (Homo sapiens, UniProt P10632); assay: Inhibition of CYP2C8 in human liver microsomes at 3 uM; format: ADME
[14] = Thermodynamic solubility of compound at pH 6.5; format: physicochemical; conditions: buffer, read-out: Therm_solubility
CYP3A4 = CYP3A4 (Homo sapiens, UniProt P08684); assay: Inhibition of CYP3A4 in human liver microsomes at 3 uM; format: ADME
[15] = Fraction unbound in human plasma; format: ADME, cell-free; how it was run: as §1
[16] = target: T2, Interleukin-1 receptor-associated kinase 4 (Homo sapiens, UniProt Q9NWZ3); assay: Inhibition of IRAK4 in human PBMC assessed as reduction in R848-stimulated TNF alpha production after 3 hrs
T2 sequence (Q9NWZ3 whole entry): T1 sequence (whole entry)

[17] = target: T1, Interleukin-1 receptor-associated kinase 4 (Homo sapiens); conditions: 236 uM
[18] = target: T1, Interleukin-1 receptor-associated kinase 4 (Homo sapiens); conditions: 909 uM
[19] = target: T2, Interleukin-1 receptor-associated kinase 4; assay: Inhibition of N-terminal His6-tagged human full length IRAK4 preincubated for 20 mins followed by biotinylated-AGAGRDKYKTLRQIR substrate addition in presence of ATP measured after 60 mins by DELFIA method

CYP2C8, sequence (P10632 whole entry): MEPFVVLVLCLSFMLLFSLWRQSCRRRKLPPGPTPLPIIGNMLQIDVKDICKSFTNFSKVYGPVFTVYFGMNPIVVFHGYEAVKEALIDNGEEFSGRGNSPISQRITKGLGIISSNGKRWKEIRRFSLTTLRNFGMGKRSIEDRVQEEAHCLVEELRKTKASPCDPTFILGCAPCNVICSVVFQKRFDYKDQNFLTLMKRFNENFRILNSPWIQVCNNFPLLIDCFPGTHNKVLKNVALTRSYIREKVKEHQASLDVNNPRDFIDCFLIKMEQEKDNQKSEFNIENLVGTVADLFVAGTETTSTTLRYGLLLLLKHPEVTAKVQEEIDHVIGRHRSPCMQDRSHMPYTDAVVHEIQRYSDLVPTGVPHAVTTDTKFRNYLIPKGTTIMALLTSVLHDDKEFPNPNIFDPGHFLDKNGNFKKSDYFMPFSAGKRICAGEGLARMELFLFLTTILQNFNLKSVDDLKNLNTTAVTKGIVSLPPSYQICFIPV
CYP2D6, sequence (P10635 whole entry): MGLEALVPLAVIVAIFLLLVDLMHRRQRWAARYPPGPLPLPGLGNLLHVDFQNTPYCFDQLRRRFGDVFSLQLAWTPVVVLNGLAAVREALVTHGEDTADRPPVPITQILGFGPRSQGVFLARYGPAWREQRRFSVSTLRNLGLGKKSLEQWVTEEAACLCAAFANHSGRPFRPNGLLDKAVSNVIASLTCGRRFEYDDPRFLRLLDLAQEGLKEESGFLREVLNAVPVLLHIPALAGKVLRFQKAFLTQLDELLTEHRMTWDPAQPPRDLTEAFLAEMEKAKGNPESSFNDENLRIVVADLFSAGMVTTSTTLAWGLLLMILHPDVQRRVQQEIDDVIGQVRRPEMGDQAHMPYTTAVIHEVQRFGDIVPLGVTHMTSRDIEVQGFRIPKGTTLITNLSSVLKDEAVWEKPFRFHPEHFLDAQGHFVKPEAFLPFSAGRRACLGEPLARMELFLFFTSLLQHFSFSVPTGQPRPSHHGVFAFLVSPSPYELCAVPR
CYP2C9, sequence (P11712 whole entry): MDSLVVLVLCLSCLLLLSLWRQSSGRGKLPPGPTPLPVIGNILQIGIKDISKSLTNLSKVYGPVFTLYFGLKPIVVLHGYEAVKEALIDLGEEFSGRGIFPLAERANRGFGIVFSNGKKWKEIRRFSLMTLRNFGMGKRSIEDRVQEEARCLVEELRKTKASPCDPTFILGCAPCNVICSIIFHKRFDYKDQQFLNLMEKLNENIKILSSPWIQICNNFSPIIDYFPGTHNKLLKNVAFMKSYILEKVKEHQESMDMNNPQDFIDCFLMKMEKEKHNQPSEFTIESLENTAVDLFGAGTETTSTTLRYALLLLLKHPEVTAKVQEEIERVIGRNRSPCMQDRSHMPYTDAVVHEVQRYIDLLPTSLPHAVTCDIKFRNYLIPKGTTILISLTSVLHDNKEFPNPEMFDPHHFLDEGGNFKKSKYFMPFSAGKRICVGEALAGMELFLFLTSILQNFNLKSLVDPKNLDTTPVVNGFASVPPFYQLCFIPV
CYP3A4, sequence (P08684 whole entry): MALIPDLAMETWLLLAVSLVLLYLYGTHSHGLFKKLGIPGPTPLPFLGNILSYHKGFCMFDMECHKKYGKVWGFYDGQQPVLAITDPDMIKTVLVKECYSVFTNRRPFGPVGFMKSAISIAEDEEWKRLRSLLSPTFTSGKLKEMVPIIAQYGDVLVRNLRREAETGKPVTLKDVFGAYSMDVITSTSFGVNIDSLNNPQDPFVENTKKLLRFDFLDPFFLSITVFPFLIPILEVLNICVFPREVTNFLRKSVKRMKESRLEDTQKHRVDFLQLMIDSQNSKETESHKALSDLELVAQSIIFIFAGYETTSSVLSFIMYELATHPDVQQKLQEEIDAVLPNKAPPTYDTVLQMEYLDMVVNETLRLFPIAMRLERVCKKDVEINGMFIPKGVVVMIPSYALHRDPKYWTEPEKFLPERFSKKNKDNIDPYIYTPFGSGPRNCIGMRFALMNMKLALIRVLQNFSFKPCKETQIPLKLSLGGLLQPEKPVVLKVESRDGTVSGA
CYP1A2, sequence (P05177 whole entry): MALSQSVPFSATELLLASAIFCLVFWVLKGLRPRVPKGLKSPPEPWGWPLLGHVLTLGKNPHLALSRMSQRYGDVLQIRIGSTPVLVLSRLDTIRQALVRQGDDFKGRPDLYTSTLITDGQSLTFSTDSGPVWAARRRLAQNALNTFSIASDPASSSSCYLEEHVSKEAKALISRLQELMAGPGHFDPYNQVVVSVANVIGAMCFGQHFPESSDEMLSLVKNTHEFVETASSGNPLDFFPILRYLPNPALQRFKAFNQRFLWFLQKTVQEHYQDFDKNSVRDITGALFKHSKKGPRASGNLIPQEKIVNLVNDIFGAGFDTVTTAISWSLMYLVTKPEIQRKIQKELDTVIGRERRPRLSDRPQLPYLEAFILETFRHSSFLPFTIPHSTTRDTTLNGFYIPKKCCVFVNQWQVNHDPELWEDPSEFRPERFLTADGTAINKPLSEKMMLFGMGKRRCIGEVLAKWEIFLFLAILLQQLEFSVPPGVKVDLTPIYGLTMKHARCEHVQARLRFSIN
Voltage-gated inwardly rectifying potassium channel KCNH2, sequence (Q12809 whole entry): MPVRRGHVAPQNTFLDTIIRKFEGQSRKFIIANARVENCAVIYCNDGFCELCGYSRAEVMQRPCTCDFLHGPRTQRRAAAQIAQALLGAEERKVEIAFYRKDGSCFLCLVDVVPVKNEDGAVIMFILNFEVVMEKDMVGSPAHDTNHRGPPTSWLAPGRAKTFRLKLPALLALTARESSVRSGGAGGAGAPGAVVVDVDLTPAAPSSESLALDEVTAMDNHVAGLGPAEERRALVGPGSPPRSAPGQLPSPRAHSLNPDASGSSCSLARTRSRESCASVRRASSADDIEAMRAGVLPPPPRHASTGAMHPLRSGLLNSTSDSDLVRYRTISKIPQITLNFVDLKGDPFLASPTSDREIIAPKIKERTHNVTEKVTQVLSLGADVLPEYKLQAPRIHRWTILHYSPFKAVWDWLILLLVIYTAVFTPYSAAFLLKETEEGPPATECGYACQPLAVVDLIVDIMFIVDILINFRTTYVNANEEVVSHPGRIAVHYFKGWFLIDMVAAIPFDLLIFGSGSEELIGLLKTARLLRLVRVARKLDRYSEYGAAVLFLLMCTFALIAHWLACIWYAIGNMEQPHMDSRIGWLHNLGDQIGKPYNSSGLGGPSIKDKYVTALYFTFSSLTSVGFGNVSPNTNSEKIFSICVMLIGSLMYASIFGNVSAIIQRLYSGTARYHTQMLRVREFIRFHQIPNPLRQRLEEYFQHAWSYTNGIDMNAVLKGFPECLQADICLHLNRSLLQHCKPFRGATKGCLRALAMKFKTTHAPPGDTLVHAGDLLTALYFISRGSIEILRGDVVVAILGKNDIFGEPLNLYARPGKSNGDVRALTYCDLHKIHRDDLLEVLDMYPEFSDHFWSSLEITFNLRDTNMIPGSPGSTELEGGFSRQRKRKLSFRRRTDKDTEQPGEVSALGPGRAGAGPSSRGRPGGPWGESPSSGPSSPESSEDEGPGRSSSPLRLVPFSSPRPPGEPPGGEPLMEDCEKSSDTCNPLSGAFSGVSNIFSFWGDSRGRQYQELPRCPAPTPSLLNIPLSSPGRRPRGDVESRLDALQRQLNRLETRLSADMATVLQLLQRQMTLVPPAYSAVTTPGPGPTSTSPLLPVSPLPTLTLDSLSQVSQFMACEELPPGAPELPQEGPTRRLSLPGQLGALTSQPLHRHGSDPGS

SMILES: COc1cc2c(OC[C@H]3NC(=O)[C@@H]4C[C@H]34)nccc2cc1C(N)=O
- microsomal CLint [1]: < 8 µL/min/mg
- Papp A→B [2]: 11.7 ×10⁻⁶ cm/s

SMILES: COc1cc2c(OC[C@H]3NC(=O)[C@@]4(F)[C@@H]3[C@@H]4C)nccc2cc1C(N)=O
- microsomal CLint [1]: < 8 µL/min/mg
- Papp A→B [2]: 16.3 ×10⁻⁶ cm/s

SMILES: CCOc1cc2c(OC[C@@H]3CCC(=O)N3)nccc2cc1C(N)=O
- microsomal CLint [1]: 9 µL/min/mg
- Papp A→B [2]: 10.6 ×10⁻⁶ cm/s

SMILES: COc1cc2c(OC[C@@H]3CCC(=O)N3)nccc2cc1C(N)=O
- half-life [3]: 1 h
- microsomal CLint [1]: 9 µL/min/mg
- Papp A→B [2]: 9.9 ×10⁻⁶ cm/s
- logD [4]: 0.9
- bioavailability [5]: 44%
- clearance (Rattus norvegicus [6]): 35 mL/min/kg

SMILES: COc1cc2c(OC[C@H]3NC(=O)[C@H](F)[C@H]3C)nccc2cc1C(N)=O
- microsomal CLint [1]: 12 µL/min/mg
- Papp A→B [2]: 10.4 ×10⁻⁶ cm/s

SMILES: COc1cc2c(OC[C@H]3NC(=O)[C@@H]4[C@@H](C)[C@@H]43)nccc2cc1C(N)=O
- microsomal CLint [1]: < 8 µL/min/mg
- Papp A→B [2]: 13.5 ×10⁻⁶ cm/s

SMILES: COc1cc2c(OC[C@@H]3CCC(=O)N3)cccc2cc1C(N)=O
- microsomal CLint [1]: 13 µL/min/mg
- Papp A→B [2]: 14.2 ×10⁻⁶ cm/s
- logD [4]: 1.5

SMILES: CC[C@@H]1CC(=O)N[C@@H]1COc1nccc2cc(C(N)=O)c(OC)cc12
- microsomal CLint [1]: 14 µL/min/mg
- Papp A→B [2]: 17.9 ×10⁻⁶ cm/s

SMILES: CC(C)Oc1cc2c(OC[C@@H]3CCC(=O)N3)nccc2cc1C(N)=O
- inhibition at 3 µM (CYP2D6): < 10%
- IC50 [7]: > 30000 nM
- inhibition [8]: Active
- fraction unbound [9]: 0.21
- inhibition at 3 µM (CYP2C9): 13.6%
- Activity (Rattus norvegicus [10]): Active
- half-life [3]: 1.2 h
- microsomal CLint [1]: 10 µL/min/mg
- Papp A→B [2]: 10.7 ×10⁻⁶ cm/s
- Occ (Rattus norvegicus [11]): 80%
- Activity (Rattus norvegicus [12]): Active
- inhibition at 3 µM (CYP1A2): < 10%
- Occ (Rattus norvegicus [13]): Dose-dependent effect
- inhibition at 3 µM (CYP2C8): < 10%
- solubility thermodynamic [14]: 78 µM (≈ 26.8 µg/mL)
- bioavailability [5]: 57%
- inhibition at 3 µM (CYP3A4): < 10%
- clearance (Rattus norvegicus [6]): 23 mL/min/kg
- fraction unbound [15]: 0.29

SMILES: CCC[C@@H]1CC(=O)N[C@@H]1COc1nccc2cc(C(N)=O)c(OC)cc12
- microsomal CLint [1]: 44 µL/min/mg
- Papp A→B [2]: 18.9 ×10⁻⁶ cm/s
- IC50 [16]: 28.4 nM

SMILES: COc1cc2c(OC[C@H]3NC(=O)[C@@H](C)[C@H]3C)nccc2cc1C(N)=O
- microsomal CLint [1]: 9 µL/min/mg
- Papp A→B [2]: 15.8 ×10⁻⁶ cm/s

SMILES: COC[C@@H]1CC(=O)N[C@@H]1COc1nccc2cc(C(N)=O)c(OC)cc12
- microsomal CLint [1]: < 8 µL/min/mg
- Papp A→B [2]: 12.5 ×10⁻⁶ cm/s
- IC50 [16]: 373 nM

SMILES: CC[C@H]1[C@@H](COc2nccc3cc(C(N)=O)c(OC)cc23)NC(=O)[C@@H]1F
- microsomal CLint [1]: 15 µL/min/mg
- Papp A→B [2]: 14.2 ×10⁻⁶ cm/s

SMILES: CC(C)Oc1ccccc1C(N)=O
- inhibition [17]: > 10%
- inhibition [18]: > 50%
- IC50 [19]: 55000 nM

SMILES: CC(C)Oc1cc2c(-c3ccc(C#N)cc3)cccc2cc1C(N)=O
- IC50 [19]: 71.9 nM

SMILES: CC(C)Oc1cc2c(O[C@@H]3CCCNC3)nccc2cc1C(N)=O
- microsomal CLint [1]: 11 µL/min/mg
- Papp A→B [2]: 11.4 ×10⁻⁶ cm/s
- IC50 [16]: 1550 nM
- logD [4]: 0.7
- IC50 [19]: 121 nM

SMILES: COc1cc2c(OC[C@H]3NC(=O)C[C@H]3C)nccc2cc1C(N)=O
- microsomal CLint [1]: < 9 µL/min/mg
- Papp A→B [2]: 10.5 ×10⁻⁶ cm/s

SMILES: COc1cc2c(OC[C@H]3NC(=O)[C@H](C)[C@H]3C)nccc2cc1C(N)=O
- microsomal CLint [1]: 32 µL/min/mg
- Papp A→B [2]: 13.9 ×10⁻⁶ cm/s

SMILES: COc1cc2c(OC[C@H]3NC(=O)[C@@H](F)[C@H]3C)nccc2cc1C(N)=O
- microsomal CLint [1]: < 9 µL/min/mg
- Papp A→B [2]: 9.9 ×10⁻⁶ cm/s

SMILES: CC(C)Oc1cc2c(O[C@@H]3CCCNC3)ccnc2cc1C(N)=O
- Papp A→B [2]: 2.8 ×10⁻⁶ cm/s
- logD [4]: 0.4
- IC50 [19]: 146 nM

SMILES: CC(C)Oc1cc2ccccc2cc1C(N)=O
- IC50 [19]: 2090 nM

SMILES: CC(C)Oc1cc2c(OC[C@H]3CCC(=O)N3)nccc2cc1C(N)=O
- Papp A→B [2]: 10.5 ×10⁻⁶ cm/s

SMILES: COc1cc2c(OC[C@@H]3CCC(=O)N3)ccnc2cc1C(N)=O
- microsomal CLint [1]: < 8 µL/min/mg
- Papp A→B [2]: 5.8 ×10⁻⁶ cm/s
